Results gathered from unrelated publications.
Protocols differ between the studies behind these lines.
Oprm1: Mu-type opioid receptor (Oprm1, Rattus norvegicus, UniProt P33535)

SMILES | target | test | conditions | endpoint | result
COc1cc(Cl)c(C(=O)N[C@@H](CN[C@H]2CC[C@@H](N)CC2)Cc2ccc(C#N)cc2)cc1-c1ccc(CN[C@H](C)c2ccc(C)cc2)o1 | Serine/threonine-protein kinase Nek11 (NEK11, Homo sapiens, UniProt Q8NG66) | enzyme activity, inhibitor | 1 µM | remaining activity | 107%
CC(C)(C)c1nc(-c2cccc(NS(=O)(=O)c3c(F)cccc3F)c2F)c(-c2ccnc(N)n2)s1 | Tau-tubulin kinase 1 (TTBK1, Homo sapiens, UniProt Q5TCY1) | enzyme activity, inhibitor, radiometric | 1 µM | remaining activity | 89%
Cc1nn(C)cc1-c1nc2c(N3CCN(Cc4ccc(Cl)cc4)CC3)c(Cl)cnc2[nH]1 | Atypical kinase COQ8A, mitochondrial (COQ8A, Homo sapiens, UniProt Q8NI60) | binding, competition with immobilised ligand | 1 µM | remaining binding | 80%
C[C@@H](O)[C@@H]1CN([C@H](Cc2ccc3ccccc3c2)CN2CCC[C@H]2CN2CCNC[C@@H]2Cc2ccc3ccccc3c2)CCN1CCC12CC3CC(CC(C3)C1)C2 | Oprm1 | ligand displacement, radioligand | 0.5 µM, 1 h, pH 7.5, cell membranes | remaining binding | 107%
Cn1cc(-c2cccc(N3CCc4c(sc5c4CC(C)(C)C5)C3=O)c2CO)cc(Nc2ccncn2)c1=O | Phosphatidylinositol 4-kinase alpha (PI4KA, Homo sapiens, UniProt P42356) | enzyme activity, inhibitor | 1 µM | inhibition | -5%
Nc1ncc(-c2nc(N3CCOCC3)nc(N3CCOCC3)n2)c(C(F)F)n1 | Mast/stem cell growth factor receptor Kit (KIT, Homo sapiens, UniProt P10721, A829P) | binding, competition with immobilised ligand | 10 µM | remaining binding | 80%
C[C@@H](O)[C@@H]1CN([C@H](Cc2ccc3ccccc3c2)CN2CCC[C@H]2CN2CCNC[C@@H]2Cc2ccc3ccccc3c2)CCN1CCc1ccc(Cl)c(Cl)c1 | Oprm1 | ligand displacement, radioligand | 0.5 µM, 1 h, pH 7.5, cell membranes | remaining binding | 109%
C#Cc1n[nH]c2c(-c3cn(C(C)c4ccccn4)c(=O)[nH]c3=O)cc(F)cc12 (stereo not shown) | Vascular endothelial growth factor receptor 1 (FLT1, Homo sapiens, UniProt P17948) | enzyme activity, inhibitor | 1 µM | inhibition | -3.1%
OC[C@H]1CNCCN1C[C@@H]1CCCN1C[C@H](CC1CCCCC1)N1CCN(CCc2ccc(Cl)c(Cl)c2)[C@H](Cc2ccc(O)cc2)C1 | Oprm1 | ligand displacement, radioligand | 0.5 µM, 1 h, pH 7.5, cell membranes | remaining binding | 105%
CCN(CC)CCCC[C@H](NC(=O)[C@H](CC(C)C)NC(=O)[C@H](C)NC(=O)[C@H](Cc1ccccc1)NC(=O)c1ccc(C(C)(C)C)cc1)C(=O)N[C@@H](CO)C(=O)OC | 5-hydroxytryptamine receptor 5A (HTR5A, Homo sapiens, UniProt P47898) | ligand displacement, radioligand | 10 µM | remaining binding | 93.1%
CCCC[C@H]1CNCCN1C[C@@H]1CCCN1C[C@@H](Cc1ccc2ccccc2c1)N1CCN(CCC23CC4CC(CC(C4)C2)C3)[C@H]([C@@H](C)O)C1 | Oprm1 | ligand displacement, radioligand | 0.5 µM, 1 h, pH 7.5, cell membranes | remaining binding | 102%
COc1ncccc1-c1cnn2ccc(N3CCN(C(=O)OC(C)C)CC3)nc12 | Mitogen-activated protein kinase kinase kinase 19 (MAP3K19, Homo sapiens, UniProt Q56UN5) | binding, competition with immobilised ligand | 1 µM | remaining binding | 100%
Cn1cc(-c2cc(F)cc(N3CCn4c(cc5c4CCCC5)C3=O)c2CO)cc(Nc2ccc(N3CCN(C4COC4)CC3)cn2)c1=O | Phosphatidylinositol 4,5-bisphosphate 3-kinase catalytic subunit delta isoform (PIK3CD, Homo sapiens, UniProt O00329) | enzyme activity, inhibitor | 0.1 µM | inhibition | -1%
